The list is not random: actives were taken first. Their share in the collection is about 1.3%.
PAD4 FP inh: human PAD4 inhibitors, primary screen, biochemical, fluorescence polarization, 1536-well format | 330,000 compounds, 0.41% hits | recombinant PAD4, RCA probe fluorescence polarization | inhibition, % at 6.36 µM | AID 485272, 2010 | Protein-arginine deiminase type-4 (Homo sapiens), Q9UM07;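 active = percent inhibition above a cutoff equal to the mean of all tested compounds plus 3 SD, cut at about 15% in these data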
Fam108B inh: mouse Fam108B serine hydrolase inhibitors, primary screen, counter-screen for RBBP9 inhibitor project, biochemical, fluorescence polarization. recombinant Fam108B, FP-Rh probe fluorescence polarization. inhibition, % at 9.51 µM. 300,000 compounds, 0.33% hits. AID 1947, 2009;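 active = inhibition above the screen mean inhibition plus 3 SD, computed separately per campaign, cut at about 18% in these data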;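 note: inhibitors lower polarization as less probe binds the enzyme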
LYPLA1 inh: LYPLA1 inhibitors, primary screen, counter-screen for PME1 inhibitor project, biochemical, fluorescence polarization, FP-Rh probe ABPP; 320,000 compounds, 0.16% hits; inhibition, % at 5.9 µM; AID 2174, 2009; recombinant LYPLA1; Acyl-protein thioesterase 1 (Homo sapiens), O75608;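 active = inhibition above the mean of all tested compounds plus 3 SD, set per campaign, cut at about 14% in these data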;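 note: inhibitors block serine hydrolase probe labeling of LYPLA1 so polarization falls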
LYPLA2 inh: LYPLA2 inhibitors, primary screen, counter-screen for PME1 inhibitor project, biochemical, fluorescence polarization, FP-Rh probe ABPP; recombinant LYPLA2; inhibition, % at 5.9 µM; 320,000 compounds, 0.38% hits;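 active = inhibition above the screen-wide mean plus 3 SD, limit set per campaign, cut at about 26% in these data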
Target sequence (O95372 whole entry, looked up): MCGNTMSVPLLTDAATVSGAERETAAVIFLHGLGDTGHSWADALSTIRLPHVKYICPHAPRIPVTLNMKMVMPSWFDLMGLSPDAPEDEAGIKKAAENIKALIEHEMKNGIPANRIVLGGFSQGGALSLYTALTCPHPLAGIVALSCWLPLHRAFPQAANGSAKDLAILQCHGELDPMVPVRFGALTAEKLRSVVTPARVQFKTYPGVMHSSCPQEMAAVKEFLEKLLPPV
PME-1 inh: PME-1 inhibitors via competitive probe labeling, primary screen, biochemical, fluorescence polarization, FP-Rh probe, HTS; AID 2130, 2009; inhibition, % at 5.9 µM; recombinant PME-1; Protein phosphatase methylesterase 1 (Homo sapiens), Q9Y570; 320,000 compounds, 0.53% hits;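 active = inhibition above the campaign mean of all compounds plus 3 SD, cut at about 26% in these data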;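 note: competitive labeling of PME-1 active site by serine hydrolase directed probe; inhibitors block probe labeling so polarization falls and inhibition rises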
Target sequence (Q9Y570 whole entry, looked up): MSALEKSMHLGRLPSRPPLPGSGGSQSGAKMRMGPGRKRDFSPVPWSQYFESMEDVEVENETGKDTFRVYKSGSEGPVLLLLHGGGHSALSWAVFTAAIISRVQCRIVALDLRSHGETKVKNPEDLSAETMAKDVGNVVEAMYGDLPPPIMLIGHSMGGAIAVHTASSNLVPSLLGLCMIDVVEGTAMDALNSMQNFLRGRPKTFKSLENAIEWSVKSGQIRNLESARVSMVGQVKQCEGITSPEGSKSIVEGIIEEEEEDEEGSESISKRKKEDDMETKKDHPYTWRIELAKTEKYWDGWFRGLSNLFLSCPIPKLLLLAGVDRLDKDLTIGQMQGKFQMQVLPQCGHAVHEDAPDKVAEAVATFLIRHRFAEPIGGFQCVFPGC
RBBP9 inhibitor: human RBBP9 inhibitors, primary screen, biochemical, fluorescence polarization, FP-Rh probe, HTS. Serine hydrolase RBBP9 (Homo sapiens), O75884. recombinant RBBP9. inhibition, % at 7.94 µM. 220,000 compounds, 0.2% hits. AID 1515, 2009;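 active = inhibition above the campaign mean of all tested compounds plus 3 SD, cut at about 14% in these data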
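Assay system: recombinant human RBBP9; Reagent: Serine-hydrolase probe FP-Rh, 375 nM pre-mixing; Doses: 7.94 µM single dose, 0.794% DMSO; Incubation: 30 min then 45 min, 25 °C; Detection: fluorescence polarization (mP), excitation 525 nm, emission 598 nm; Evaluation: percent inhibition from mP, scaled between DMSO and no-protein wells.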
Fam108b inh conf: mouse Fam108b serine hydrolase inhibitors, confirmation, counter-screen for RBBP9 inhibitor project, biochemical, fluorescence polarization, triplicate | shares compounds with Fam108B inh | recombinant Fam108b, FP-Rh probe fluorescence polarization | inhibition, % at 9.51 µM | 930 compounds, 44% hits;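 active = inhibition above a limit from the primary screen, the mean over all compounds plus 3 SD, cut at about 19% in these data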;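 note: inhibitors free the probe so polarization falls as inhibition rises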
Fam108b ABPP HTS: inhibition of mouse Fam108b by HTS hits, late-stage follow-up, biochemical, gel-based ABPP, soluble recombinant form | shares compounds with Fam108B inh | fluorophosphonate probe | inhibition, % at 20 µM | 260 compounds, 44% hits; in the data active = inhibition above about 40%
Large screens that a line does not name were inactive (follow-up assays come after a bar, where shown).

Nc1c(Cl)cc(-c2[nH]c3cc(C(=O)NCCO)ccc3c(=O)c2O)cc1Cl	Fam108B inh 29, PME-1 inh 42 (no result: RBBP9 inhibitor) | Fam108b inh conf inactive
CCCC(=O)Nc1sc2c(c1C#N)CCCCC2	Fam108B inh 70 | Fam108b inh conf inactive
Cc1ccc(-n2[nH]c(C)c(/C=N/Nc3ccc([N+](=O)[O-])cc3[N+](=O)[O-])c2=O)cc1C	Fam108B inh 25, PME-1 inh 30 | Fam108b inh conf inactive
O=C(Nc1ccc(Cl)c(Cl)c1)Nc1ccccc1O	Fam108B inh 20 | Fam108b inh conf inactive
COc1ccc(NS(=O)(=O)c2ccc3c(c2)[C@H]2C=CC[C@H]2[C@@H](c2ccc(C(=O)O)cc2)N3)cc1	Fam108B inh 35 (no result: RBBP9 inhibitor) | Fam108b inh conf 33 | Fam108b ABPP HTS inactive
COc1ccc(C2Nc3cccc4cccc(c34)N2)cc1Br	Fam108B inh 37, PME-1 inh 32 (no result: RBBP9 inhibitor) | Fam108b inh conf inactive
COc1ccc(NC(=O)c2ccc(NC(=O)CN(C)CC(=O)Nc3c(C)cccc3C)cc2)cc1	none
Cc1[nH]c2ccccc2c1/C=N/n1cnnc1	none
Cc1ccc2c(c1C)NC(C(=O)O)C1CC=CC21 (configuration not stated)	Fam108B inh 23 (no result: RBBP9 inhibitor) | Fam108b inh conf inactive
O=C(CCc1ccc(Oc2cc([N+](=O)[O-])cc([N+](=O)[O-])c2)cc1)Nc1cccc(Cl)c1	Fam108B inh 28 | Fam108b inh conf inactive
O=C(Cn1ccc([N+](=O)[O-])n1)N1CCCCC1	none
Brc1ccc(-c2csc(Nc3nc(-c4ccc(Br)cc4)cs3)n2)cc1	Fam108B inh 50 | Fam108b inh conf 34 | Fam108b ABPP HTS 85
CCN1CCc2c(sc(N)c2C#N)C1	none
Cn1cccc1/C=N/NC(=O)CNc1ccc2ccccc2c1	none
COc1cc(/C=C2/SC(=S)N(CC(=O)Nc3cccnc3)C2=O)cc(OC)c1OC	none
CC1=CC(=O)C=C(C)C1=NOC(=O)/C=C\c1ccccc1	none
COc1ccc(C(=O)OCC(=O)NC2CCCCCC2)cc1OC	none (no result: Fam108B inh, RBBP9 inhibitor)
Cc1ccc(N2C(=O)c3cccc4c(N)ccc(c34)C2=O)c2cccnc12	none
CC1CC1C(=O)Nc1nc(-c2ccc(Cl)s2)cs1 (configuration not stated)	Fam108B inh 20 | Fam108b inh conf inactive
CC(=O)c1cccc(CN2CCC(C(=O)Nc3cccc(-c4ccn[nH]4)c3)CC2)c1	none (no result: RBBP9 inhibitor)
Cc1ccc(NS(=O)(=O)c2cc([N+](=O)[O-])ccc2NNC(=S)Nc2cccc(Cl)c2)c(C)c1	Fam108B inh 30 | Fam108b inh conf inactive
COc1cc2c(cc1NC(=S)Nc1cccc(C(F)(F)F)c1)oc1ccccc12	Fam108B inh 24 | Fam108b inh conf 45 | Fam108b ABPP HTS 85
N#C/C(=C/c1ccc(O)c(O)c1)c1nc2ccccc2[nH]1	Fam108B inh 27, PME-1 inh 29 (no result: RBBP9 inhibitor) | Fam108b inh conf 29
CCC(Sc1nnc(-c2ccco2)n1C)C(=O)Nc1nnc(C)s1 (configuration not stated)	none (no result: RBBP9 inhibitor)
Cc1ccc(C2Nc3cccc4cccc(c34)N2)s1	Fam108B inh 29 | Fam108b inh conf inactive
Cc1ccc(NCc2ccccc2F)cc1	Fam108B inh 19 | Fam108b inh conf inactive
Cc1ccc(S(=O)(=O)N2[C@@H](c3ccccc3F)C(C(=O)O)=CC[C@H]2c2ccc3c(c2)OCO3)cc1	none (no result: RBBP9 inhibitor)
COc1ccc(NC(=S)NNc2ccc([N+](=O)[O-])cc2S(=O)(=O)Nc2ccc(C)cc2C)cc1	Fam108B inh 32 | Fam108b inh conf inactive
CCCNC(=O)c1ccc2c(=O)c(O)c(-c3ccc(F)cc3)[nH]c2c1	none (no result: RBBP9 inhibitor)
Cc1cc(C)c2c(c1)NC(C(=O)O)C1CC=CC21 (configuration not stated)	Fam108B inh 21 (no result: RBBP9 inhibitor) | Fam108b inh conf inactive
O=C(O)c1ccc2c(c1)C1C=CCC1C(c1ccncc1)N2 (configuration not stated)	none
CC(=O)Nc1ccc(S(=O)(=O)Nc2nnc(Cc3ccc(Cl)cc3)s2)cc1	none (no result: RBBP9 inhibitor)
CC(C)(C)c1nc2scc(-c3cccs3)c2c(=O)o1	Fam108B inh 55 | Fam108b inh conf 106 | Fam108b ABPP HTS 85
Fc1ccc(C2Nc3cccc4cccc(c34)N2)cc1	Fam108B inh 33 (no result: RBBP9 inhibitor) | Fam108b inh conf inactive
CCC(=O)Oc1ccc2c(C)cc(=O)oc2c1C(=O)c1ccccc1	none
CCOC(=O)c1c(C)[nH]c(C(=O)COC(=O)c2ccco2)c1C	none (no result: Fam108B inh, LYPLA1 inh, LYPLA2 inh, PME-1 inh, RBBP9 inhibitor)
Cc1ccc(-n2cccn2)c([C@@H]2C[C@H]3CN(C)C(=O)[C@]34CCCN24)c1	none
COC(=O)C1=C(C)N(Cc2ccc(C)cc2)C(=O)/C1=C\c1ccc(O)c(OC)c1	none
CCCOc1ccc(C2Nc3cccc4cccc(c34)N2)cc1	Fam108B inh 25, PME-1 inh 49 (no result: RBBP9 inhibitor) | Fam108b inh conf inactive
CC(C)(C)c1nc2scc(-c3ccc(Cl)cc3)c2c(=O)o1	Fam108B inh 21 | Fam108b inh conf 19
COC(=O)c1ccc(COc2ccc(/C=C(\C#N)c3nc4ccccc4[nH]3)cc2OC)o1	Fam108B inh 19 | Fam108b inh conf inactive
O=C(O)c1ccc(/C=C/c2ccc3cccc(O)c3n2)cc1	none (no result: PAD4 FP inh, Fam108B inh, LYPLA1 inh, LYPLA2 inh, PME-1 inh)
Cc1ccc(NS(=O)(=O)c2cc([N+](=O)[O-])ccc2NNC(=S)Nc2cc(C)ccc2C)c(C)c1	Fam108B inh 27 | Fam108b inh conf inactive
COc1cc2c(cc1NC(=O)Nc1ccccc1)oc1ccccc12	Fam108B inh 33, PME-1 inh 31 | Fam108b inh conf 43 | Fam108b ABPP HTS 90
Cc1c(Cl)cccc1NS(=O)(=O)c1ccc2c(c1)C1C=CCC1C(c1ccc(C(=O)O)cc1)N2 (configuration not stated)	Fam108B inh 34 | Fam108b inh conf 33 | Fam108b ABPP HTS inactive
Cc1cc(C)nc(N/N=C/c2cc(Br)ccc2O)n1	none
O=C(Nc1ccc(Oc2ccc(NC(=O)Nc3ccccc3Cl)cc2)cc1)Nc1ccccc1Cl	Fam108B inh 58 | Fam108b inh conf 59 | Fam108b ABPP HTS inactive
Cc1cc(C)c2c(=O)n(CC(=O)N3CCC(Cc4ccccc4)CC3)sc2n1	none (no result: PAD4 FP inh, Fam108B inh, LYPLA1 inh, LYPLA2 inh, PME-1 inh)
Cc1ccccc1NC(=O)c1c(C)[nH]c(=S)c(C#N)c1-c1ccco1	none
